Screens from PubChem.
In the library only some 1.8% were active in any assay of this set; here they are far more common.
CRFR2-BP antag: antagonists of CRF-binding protein/CRF-R2 receptor complex. inhibition, % at 11.8 µM. hit rate 0.59% among 350,000. HEK293 CRF-R2/CRF-BP, CRF-induced calcium fluorescence;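 active means inhibition of the ligand-induced calcium signal above about 50% at the single tested concentration, limit read from the data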
XBP1 UPR activ: activators of adaptive arm of unfolded protein response (XBP1) | CHO-XBP1 luciferase reporter, IRE1-XBP1 UPR activation, luminescence; percent of tunicamycin response, DMSO as zero | activation, % at 20 µM | hit rate 0.33% among 330,000;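 active means versus positive control, 20 µM dose yields 30% or more activation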;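 further: 100% = tunicamycin at 10 µg/mL and 0% = DMSO only wells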
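Material – CHO cell line with stable XBP1 luciferase reporter · Buffer or medium – F12 plus 10% FBS · Compound – single point, 20 µM final compound, 1% DMSO · Schedule – 16-18 h cell attachment at 37 °C, then 6 h compound exposure · Signal – Steady-Glo luminescence read · Benchmarks – high control tunicamycin 10 µg/mL final, low control DMSO vehicle only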
Jurkat NFkB inh: lowers PMA/ionomycin-induced NF-kB signal in Jurkat cells | PMA/ionomycin-induced NF-kB luciferase reporter, luminescence | hit rate 0.53% among 330,000 | inhibition, % at 4 µM | AID 435003; in the data active means inhibition above about 50%
UPR CHOP act: apoptotic UPR (CHOP) activation; AID 449763; activation, % at 10 µM; CHO-CHOP luciferase reporter, luminescence; percent of tunicamycin response over DMSO baseline; hit rate 0.34% among 330,000;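 active means at 10 µM dose, activation of 40% or more, normalized to positive control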;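 further: 100% = tunicamycin at 10 µg/mL and 0% = DMSO alone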
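measured by = luciferase luminescence | assay system = CHO-CHOP cells, stable luciferase reporter of PERK-eIF2a-CHOP signalling | amount = 500 reporter cells seeded per well | timing = 6 h compound exposure at 37 °C after overnight seeding | controls = positive tunicamycin 10 µg/mL, negative DMSO alone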
697 NFkB inh: inhibitors of the PMA/ionomycin-induced NF-kB reporter in 697 B cells | AID 435022 | 697 B-cell NF-kB luciferase reporter, 16 h | inhibition, % at 4 µM | hit rate 0.33% among 330,000; in the data active means inhibition above about 35%
Jurkat NFkB conf: inhibitors of the PMA/ionomycin-induced NF-kB reporter in Jurkat cells, retest | shares compounds with Jurkat NFkB inh | hit rate 27% among 2,700 | Jurkat NF-kB luciferase, 16 h | inhibition, % at 4 µM;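 active means inhibition reaching about 45% at 4 µM in either replicate, limit read from the data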;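 further: plate controls were PMA/ionomycin stimulated DMSO wells for no effect and unstimulated DMSO wells for full effect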
An asterisk follows results filed as active; / = no result given.

SMILES	CRFR2-BP antag	XBP1 UPR activ	Jurkat NFkB inh	UPR CHOP act	697 NFkB inh	Jurkat NFkB conf
COc1ccc(-c2csc(NC(=O)C3CCN(c4ncnc5sc(C)c(C)c45)CC3)n2)cc1OC	5	5	53*	5	-6	39
N=c1c(C(=O)NCc2ccc(F)cc2)cc2c(=O)n3ccccc3nc2n1Cc1ccco1	-14	20	59*	2	-26	26
O=C(Cc1cccs1)Nc1cccc(-c2nnc(-c3ccco3)o2)c1	-71	-3	-13	2	-34	/
CCOC(=O)c1[nH]c(C)c(C(=O)Nc2ccc(C)cc2C)c1C	-3	-1	53*	0	-62	42
COc1ccc(NS(=O)(=O)c2cccc(C(=O)NNC(=O)CNC(=O)c3ccc(C)cc3)c2)cc1	-1	-2	8	0	23	/
O=C(N[C@@H](Cc1ccccc1)C(=O)CCl)OCc1ccccc1	-16	-13	83*	158*	-37	48*
CC1=CC(=C2C(=O)c3ccccc3C2=O)C=C(C)N1C	25	2	-25	4	-12	/
C[C@H]1CN([C@@H](C)CO)C(=O)c2cccc(NC(=O)Nc3ccc(C(F)(F)F)cc3)c2O[C@@H]1CN(C)C(=O)Nc1ccc(F)cc1	-22	6	5	5	19	/
